Our source for the inhibition, IC50 and RBA values is ChEMBL document CHEMBL4765486, “Novel Nonsecosteroidal Vitamin D Receptor Modulator Combined with Gemcitabine Enhances Pancreatic Cancer Therapy through Remodeling of the Tumor Microenvironment” (J Med Chem, 2021).

Active and inactive are the calls of the source. Some results are limits rather than exact numbers.

Assay [1] has as its system LTC-14. Briefly: Inhibition of rat LTC-14 cells activation assessed decrease in TGF-beta1 induced Acta2 mRNA expression at 0.5 uM incubated for 24 hrs by q-PCR analysis. In kind it is functional, cell-based. In outline: (§1)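 Immortalized rat PSC line LTC-14, about 1×10^5 cells per well, was grown 24 h at 37 °C in 5% CO2. Cells then received compound (0.5 μM) plus TGF-β1 for 24 h; TGF-β1 is stated as 0.5 ng/mL in the text and 5 ng/mL in the methods. Col1a1 and Acta2 mRNA were measured by RT-qPCR. Mean ± SD versus TGF-β1 alone.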

Assay [2] concerns LTC-14. Briefly: Inhibition of rat LTC-14 cell activation assessed decrease in TGF-beta1 induced Colla1 mRNA expression at 0.5 uM incubated for 24 hrs by q-PCR analysis. In kind it is functional. In outline:
as §1

Assay [3] is described as follows: Cytotoxicity against rat LTC-14 cells assessed as reduction in cell proliferation incubated for 24 hrs by MTT assay. In kind it is cell-based. The note with it: LTC-14, 24 h. On the technique in general: Tetrazolium dyes change colour on reduction, which living cells bring about.
Assay [4] concerns the target T1, Vitamin D3 receptor (Homo sapiens) (UniProt P11473).
T1 sequence (whole entry): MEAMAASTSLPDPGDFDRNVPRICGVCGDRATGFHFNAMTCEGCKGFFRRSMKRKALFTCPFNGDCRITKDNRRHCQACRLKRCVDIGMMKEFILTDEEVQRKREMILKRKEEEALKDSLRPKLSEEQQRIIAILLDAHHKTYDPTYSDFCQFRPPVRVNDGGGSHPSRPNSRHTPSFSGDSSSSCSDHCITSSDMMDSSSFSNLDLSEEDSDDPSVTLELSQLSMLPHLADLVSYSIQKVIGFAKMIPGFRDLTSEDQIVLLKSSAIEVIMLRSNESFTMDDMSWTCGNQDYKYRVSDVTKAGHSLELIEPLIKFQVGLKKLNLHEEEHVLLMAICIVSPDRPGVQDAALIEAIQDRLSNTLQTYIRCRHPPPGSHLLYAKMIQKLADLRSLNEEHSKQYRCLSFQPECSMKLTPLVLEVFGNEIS
Briefly: Binding affinity to VDR (unknown origin) at 1 uM by fluorescence polarization assay relative to calcipotriol. The method, boiled down:
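PolarScreen VDR competitor fluorescence polarization assay with compounds at 1 μM in triplicate. Read-out used 535 nm excitation and 590 nm emission filters.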
(Fluorescence polarisation rises when a labelled molecule tumbles more slowly, as on binding a larger partner.)

The subject of assay [5] is LTC-14. Briefly: Inhibition of rat LTC-14 cells activation assessed decrease in TGF-beta1 induced collagen 1 protein expression at 0.5 uM incubated for 24 hrs by Western blot analysis. In kind it is functional, cell-based. The method, boiled down: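 LTC-14 cells were treated for 24 h with compound (0.5 μM) plus TGF-β1 (0.5 ng/mL in the text, 5 ng/mL in the methods). Lysates were run on 10% SDS-PAGE, transferred to PVDF and probed with rabbit anti-collagen I, with β-actin as reference. Bands were quantified by densitometry versus TGF-β1 alone.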
A general note: Immunoblotting shows a protein as a band on a membrane.

As a reminder, the IC50 is the concentration at which inhibition is half-maximal. Turning to `CCN(CC)CCCNC(=O)c1ccc(C(CC)(CC)c2ccc(OCCCCC(O)(CC)CC)c(C)c2)n1CC`, the inhibition entry with LTC-14 [1], in the assay on LTC-14 [2] and in the assay with LTC-14 [5] was “Active” throughout. Also, the half-inhibitory concentration (IC50) in assay [3] was greater than 10 µM. Also, the RBA entry in assay [4] is “inactive”.
Take `CCCC(O)(CCC)CCCCOc1ccc(C(CC)(CC)c2ccc(C(=O)NCCCN(CC)CC)n2CC)cc1C`: the inhibition entry with LTC-14 [1], in the assay on LTC-14 [2] and in the assay with LTC-14 [5] was “Active” in each case. Further, the IC50 in assay [3] was greater than 10 µM. In assay [4] (filed as agonist), the RBA was 64%.
For the molecule `CCN(CC)CCCNC(=O)c1ccc(C(CC)(CC)c2ccc(OCCCC(C)(C)O)c(C)c2)n1CC`, the inhibition result with LTC-14 [1], with LTC-14 [2] and with LTC-14 [5] was “Active” throughout. Further, in assay [3], the half-inhibitory concentration (IC50) is greater than 10 µM. For the same molecule, the RBA in assay [4] came to 33%.
For the molecule `CCn1cc(C(CC)(CC)c2ccc(OCC(C)O)c(C)c2)cc1C(=O)NCCN(C)C` (stereo not given), the inhibition entry in the assay with LTC-14 [1], with LTC-14 [2] and with LTC-14 [5] was “Active” each time. In assay [3], the IC50 was greater than 10 µM. The RBA in assay [4] (filed as agonist) stood at 70%.
For `CCN(CC)CCNC(=O)c1cc(C(CC)(CC)c2ccc(OCC(C)O)c(C)c2)cn1CC` (stereo not given), the inhibition entry in the assay with LTC-14 [1], in the assay on LTC-14 [2] and in the assay with LTC-14 [5] was “Active” in each case. Moreover, in assay [3], the IC50 was greater than 10 µM. In addition, the RBA result in assay [4] is “inactive”.
`CCn1cc(C(CC)(CC)c2ccc(OCC(C)O)c(C)c2)cc1C(=O)NCCCN1CCOCC1` (stereo not given): the inhibition entry in the assay with LTC-14 [1], with LTC-14 [2] and in the assay with LTC-14 [5] was “Active” in each case. Further, the IC50 in assay [3] is greater than 10 µM. For the same molecule, the RBA in assay [4] (filed as agonist) was found to be 71%.
On to `CCn1cc(C(CC)(CC)c2ccc(OCC(C)O)c(C)c2)cc1C(=O)NCC1CCCO1` (stereo not given), for which the inhibition result in the assay with LTC-14 [1], in the assay on LTC-14 [2] and in the assay with LTC-14 [5] was “Active” in each case. The IC50 in assay [3] is greater than 10 µM. Also, in assay [4] (filed as agonist), the RBA turned out to be 60%.
As for `CCN(CC)CCCNC(=O)c1cc(C(CC)(CC)c2ccc(OCCCC(O)(CC)CC)c(C)c2)cn1CC`, the inhibition result with LTC-14 [1], in the assay with LTC-14 [2] and in the assay with LTC-14 [5] was “Active” each time. In assay [3], the 50% inhibitory concentration (IC50) was greater than 10 µM. Also, the RBA in assay [4] (filed as agonist) was 46%.
For `CCN(CC)CCCNC(=O)c1cc(C(CC)(CC)c2ccc(OCCC(C)(C)O)c(C)c2)cn1CC`, the inhibition result in the assay on LTC-14 [1], with LTC-14 [2] and in the assay with LTC-14 [5] was “Active” in each case. Besides, in assay [3], the IC50 is greater than 10 µM. In assay [4] (filed as agonist), the RBA came out at 67%.
`CCn1cc(C(CC)(CC)c2ccc(OCC(C)O)c(C)c2)cc1C(=O)NCCCN1CCN(C)CC1` (stereo not given): the inhibition result with LTC-14 [1], with LTC-14 [2] and in the assay with LTC-14 [5] was “Active” in each case. Also, the 50% inhibitory concentration (IC50) in assay [3] was greater than 10 µM. Moreover, in assay [4] (filed as agonist), the RBA was found to be 62%.
Regarding `CCN(CC)CCCNC(=O)c1cc(C(CC)(CC)c2ccc(OCCC(O)(CC)CC)c(C)c2)cn1CC`, the inhibition result in the assay on LTC-14 [1], in the assay on LTC-14 [2] and with LTC-14 [5] was “Active” in each case. The IC50 in assay [3] was greater than 10 µM. Also, the RBA in assay [4] (filed as agonist) amounted to 51%.
Regarding `CCn1cc(C(CC)(CC)c2ccc(OCC(C)O)c(C)c2)cc1C(=O)NCCCN(CCO)CCO` (stereo not given), the inhibition result with LTC-14 [1], in the assay on LTC-14 [2] and with LTC-14 [5] was “Active” each time. In assay [3], the IC50 was greater than 10 µM. In addition, in assay [4] (filed as agonist), the RBA came to 70%.
`CCN(CC)CCNC(=O)c1cc(C(CC)(CC)c2ccc(OCCCCC(O)(CC)CC)c(C)c2)cn1CC`: the inhibition result in the assay on LTC-14 [1], in the assay on LTC-14 [2] and in the assay on LTC-14 [5] was “Active” each time. Moreover, the concentration for half-maximal inhibition (IC50) in assay [3] is greater than 10 µM. Moreover, the RBA in assay [4] (filed as agonist) was found to be 41%.
For the molecule `CCn1c(C(=O)NCCCN2CCOCC2)ccc1C(CC)(CC)c1ccc(OCCC(C)(C)O)c(C)c1`, the inhibition result in the assay on LTC-14 [1], with LTC-14 [2] and in the assay with LTC-14 [5] was “Active” each time. Besides, in assay [3], the IC50 was greater than 10 µM. In addition, in assay [4] (filed as agonist), the RBA was 63%.
As to `CCn1c(C(=O)NCCCN2CCN(C)CC2)ccc1C(CC)(CC)c1ccc(OCCC(C)(C)O)c(C)c1`, the inhibition result in the assay on LTC-14 [1], in the assay on LTC-14 [2] and in the assay on LTC-14 [5] was “Active” each time. In addition, in assay [3], the concentration for half-maximal inhibition (IC50) was greater than 10 µM. Moreover, the RBA in assay [4] (filed as agonist) came to 54%.
On to `CCN(CC)CCNC(=O)c1ccc(C(CC)(CC)c2ccc(OCCCC(O)(CC)CC)c(C)c2)n1CC`, for which the inhibition entry in the assay on LTC-14 [1], in the assay on LTC-14 [2] and with LTC-14 [5] was “Active” throughout. Moreover, in assay [3], the concentration for half-maximal inhibition (IC50) was greater than 10 µM. Besides, the RBA in assay [4] was 38%.
For the molecule `CCC(O)COc1ccc(C(CC)(CC)c2cc(C(=O)NCCCN(CC)CC)n(CC)c2)cc1C` (stereo not given), the inhibition result in the assay with LTC-14 [1], in the assay on LTC-14 [2] and in the assay with LTC-14 [5] was “Active” each time. Besides, the half-maximal inhibitory concentration (IC50) in assay [3] is greater than 10 µM. Besides, the RBA in assay [4] (filed as agonist) is 64%.
For the molecule `CCn1c(C(=O)NCCN(C)C)ccc1C(CC)(CC)c1ccc(OCCC(C)(C)O)c(C)c1`, the inhibition result with LTC-14 [1], in the assay on LTC-14 [2] and with LTC-14 [5] was “Active” each time. For the same molecule, the IC50 in assay [3] is greater than 10 µM. Besides, in assay [4] (filed as agonist), the RBA amounted to 48%.
For the molecule `CCN(CC)CCCNC(=O)c1ccc(C(CC)(CC)c2ccc(OCCCC(O)(CC)CC)c(C)c2)n1CC`, the inhibition entry in the assay on LTC-14 [1], in the assay on LTC-14 [2] and in the assay with LTC-14 [5] was “Active” each time. Besides, the IC50 in assay [3] is greater than 10 µM. Further, the RBA in assay [4] stood at 23%.
Regarding `CCN(CC)CCNC(=O)c1cc(C(CC)(CC)c2ccc(OCCC(O)(CC)CC)c(C)c2)cn1CC`, the inhibition result with LTC-14 [1], in the assay with LTC-14 [2] and in the assay on LTC-14 [5] was “Active” throughout. Also, the IC50 in assay [3] is greater than 10 µM. Also, in assay [4] (filed as agonist), the RBA came out at 80%.
Regarding `CCn1cc(C(CC)(CC)c2ccc(OCC(C)O)c(C)c2)cc1C(=O)NCCN1CCOCC1` (stereo not given), the inhibition result in the assay with LTC-14 [1], with LTC-14 [2] and with LTC-14 [5] was “Active” in each case. For the same molecule, the IC50 in assay [3] was greater than 10 µM. The RBA in assay [4] came out at 36%.
As for `CCN(CC)CCCNC(=O)c1cc(C(CC)(CC)c2ccc(OCC(O)C3CC3)c(C)c2)cn1CC` (stereo not given), the inhibition entry in the assay with LTC-14 [1], in the assay on LTC-14 [2] and with LTC-14 [5] was “Active” throughout. Also, in assay [3], the IC50 is greater than 10 µM. Moreover, the RBA in assay [4] (filed as agonist) was found to be 40%.
With `CCN(CC)CCCNC(=O)c1cc(C(CC)(CC)c2ccc(OCC(O)c3ccccc3)c(C)c2)cn1CC` (stereo not given), the inhibition entry in the assay on LTC-14 [1], in the assay on LTC-14 [2] and in the assay with LTC-14 [5] was “Active” in each case. Further, the half-maximal inhibitory concentration (IC50) in assay [3] was greater than 10 µM. For the same molecule, the RBA in assay [4] (filed as agonist) is 59%.
Turning to `CCn1c(C(=O)NCC2CCOCC2)ccc1C(CC)(CC)c1ccc(OCCC(C)(C)O)c(C)c1`, the inhibition entry with LTC-14 [1], in the assay with LTC-14 [2] and in the assay with LTC-14 [5] was “Active” each time. Moreover, the half-inhibitory concentration (IC50) in assay [3] is greater than 10 µM. Moreover, the RBA in assay [4] (filed as agonist) stood at 77%.
